Assay results as given in ChEMBL document CHEMBL3603803, “Design and synthesis of dithiocarbamate linked β-carboline derivatives: DNA topoisomerase II inhibition with DNA binding and apoptosis inducing ability” (Bioorg Med Chem, 2015).
Activity calls are given as the source filed them. No cut-off for these calls is given here.

Legend:
DU-145 [1] = test: Induction of apoptosis in human DU145 cells assessed as wrinkled cells at 0.5 uM after 48 hrs by Hoechst 33258 staining-based confocal microscopic analysis; type: functional, cell-based
Summary of the method: (§1)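 Hoechst H33258 staining of treated DU-145 cells at 0.5 µM; apoptotic cells (apoptotic bodies, condensation, nuclear fragmentation) counted by manual field quantification under the microscope, compared with control.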

DU-145 [2] = test: Induction of apoptosis in human DU145 cells assessed as DNA fragmented cells at 0.5 uM after 48 hrs by Hoechst 33258 staining-based confocal microscopic analysis; type: functional, cell-based; summary of the method: as §1
[3] = biological target: T1, DNA topoisomerase II (Homo sapiens) (UniProt P11388+Q02880); test: Inhibition of DNA-topoisomerase 2 catalytic activity (unknown origin) using catenated kDNA as substrate assessed as formation of nicked circular and relaxed DNA at 1 to 100 uM after 30 mins by agarose gel electrophoresis; type: protein assay
Summary of the method: (§2)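 Catenated DNA incubated with topo II and compound at 1, 10 and 100 µM; gel products scored for linear DNA (poison type) versus nicked circular/relaxed DNA retained in wells (catalytic inhibitor type); etoposide at 1, 10, 100 µM as control.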

Calf thymus DNA [4] = test: Induction of DNA intercalation of calf thymus DNA at 1 uM by UV-vis spectrophotometric analysis; type: nucleic-acid assay; settings: Bos taurus
Calf thymus DNA [5] = test: Binding affinity to calf thymus DNA surface at 1 uM by UV-vis spectrophotometric analysis; type: nucleic-acid assay; settings: Bos taurus
Calf thymus DNA [6] = test: Induction of DNA intercalation of calf thymus DNA at 10 uM by spectrofluorimetric analysis; type: nucleic-acid assay; settings: Bos taurus
Summary of the method: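 Fluorescence titration: CT-DNA added to compound solution and quenching of compound emission peak monitored (617 or 567 nm, depending on compound).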

Calf thymus DNA [7] = test: Stabilization of calf thymus DNA at 1:1 DNA to compound molar ratio by CD spectroscopic analysis; type: nucleic-acid assay; settings: Bos taurus
Summary of the method: (§3)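 CD spectra of CT-DNA with compound added at 10 µM to equal CT-DNA concentration (1:1), then raised to 1:2 DNA:ligand; positive band at 275 nm monitored.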

Calf thymus DNA [8] = test: Stabilization of calf thymus DNA at 1:2 DNA to compound molar ratio by CD spectroscopic analysis; type: nucleic-acid assay; settings: Bos taurus; summary of the method: as §3
A549 = test: Cytotoxicity against human A549 cells after 48 hrs by MTT assay; type: functional, cell-based; settings: A549, 48 h
Summary of the method: (§4)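 Human cancer cell lines (A549 lung, MCF-7 breast, DU-145 prostate, HeLa cervical) exposed to compounds for 48 h; 50% inhibitory concentration derived, average of three individual experiments; doxorubicin reference agent.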

MCF7 = test: Cytotoxicity against human MCF7 cells after 48 hrs by MTT assay; type: functional, cell-based; settings: MCF7, 48 h; summary of the method: as §4
DU-145 [9] = test: Cytotoxicity against human DU145 cells after 48 hrs by MTT assay; type: functional, cell-based; settings: DU-145, 48 h; summary of the method: as §4
HeLa = test: Cytotoxicity against human HeLa cells after 48 hrs by MTT assay; type: functional, cell-based; summary of the method: as §4
DU-145 [10] = test: Cell cycle arrest in human DU145 cells assessed as accumulation at subG1 phase at 0.5 uM after 48 hrs by propidium iodide staining-based flow cytometric analysis (reference value: 6.52%); type: functional
DU-145 [11] = test: Cell cycle arrest in human DU145 cells assessed as accumulation at subG1 phase at 1 uM after 48 hrs by propidium iodide staining-based flow cytometric analysis (reference value: 6.52%); type: functional
DU-145 [12] = test: Cell cycle arrest in human DU145 cells assessed as accumulation at G0/G1 phase at 0.5 uM after 48 hrs by propidium iodide staining-based flow cytometric analysis (reference value: 85.94%); type: functional
DU-145 [13] = test: Cell cycle arrest in human DU145 cells assessed as accumulation at G0/G1 phase at 1 uM after 48 hrs by propidium iodide staining-based flow cytometric analysis (reference value: 85.94%); type: functional
DU-145 [14] = test: Cell cycle arrest in human DU145 cells assessed as accumulation at S phase at 0.5 uM after 48 hrs by propidium iodide staining-based flow cytometric analysis (reference value: 4.02%); type: functional
DU-145 [15] = test: Cell cycle arrest in human DU145 cells assessed as accumulation at S phase at 1 uM after 48 hrs by propidium iodide staining-based flow cytometric analysis (reference value: 4.02%); type: functional
DU-145 [16] = test: Cell cycle arrest in human DU145 cells assessed as accumulation at G2/M phase at 0.5 uM after 48 hrs by propidium iodide staining-based flow cytometric analysis (reference value: 1.97%); type: functional
DU-145 [17] = test: Cell cycle arrest in human DU145 cells assessed as accumulation at G2/M phase at 1 uM after 48 hrs by propidium iodide staining-based flow cytometric analysis (reference value: 1.97%); type: functional
DU-145 [18] = test: Induction of apoptosis in human DU145 cells assessed as necrotic cells at 0.5 uM after 48 hrs by annexin V-FITC/propidium iodide staining-based flow cytometric analysis (reference value: 0.1%); type: functional
DU-145 [19] = test: Induction of apoptosis in human DU145 cells assessed as necrotic cells at 1 uM after 48 hrs by annexin V-FITC/propidium iodide staining-based flow cytometric analysis (reference value: 0.1%); type: functional
DU-145 [20] = test: Induction of apoptosis in human DU145 cells assessed as late apoptotic cells at 0.5 uM after 48 hrs by annexin V-FITC/propidium iodide staining-based flow cytometric analysis (reference value: 1.52%); type: functional
DU-145 [21] = test: Induction of apoptosis in human DU145 cells assessed as late apoptotic cells at 1 uM after 48 hrs by annexin V-FITC/propidium iodide staining-based flow cytometric analysis (reference value: 1.52%); type: functional
DU-145 [22] = test: Induction of apoptosis in human DU145 cells assessed as viable cells at 0.5 uM after 48 hrs by annexin V-FITC/propidium iodide staining-based flow cytometric analysis (reference value: 97.95%); type: functional; settings: DU-145, 48 h, read-out: Activity
DU-145 [23] = test: Induction of apoptosis in human DU145 cells assessed as viable cells at 1 uM after 48 hrs by annexin V-FITC/propidium iodide staining-based flow cytometric analysis (reference value: 97.95%); type: functional; settings: DU-145, 48 h, read-out: Activity
DU-145 [24] = test: Induction of apoptosis in human DU145 cells assessed as early apoptotic cells at 0.5 uM after 48 hrs by annexin V-FITC/propidium iodide staining-based flow cytometric analysis (reference value: 0.43%); type: functional
DU-145 [25] = test: Induction of apoptosis in human DU145 cells assessed as early apoptotic cells at 1 uM after 48 hrs by annexin V-FITC/propidium iodide staining-based flow cytometric analysis (reference value: 0.43%); type: functional
[26] = biological target: T1, DNA topoisomerase II (Homo sapiens); test: Interfacial poisoning activity at DNA-topoisomerase 2 (unknown origin) using catenated kDNA as substrate assessed as linear DNA formation at 1 to 100 uM after 30 mins by agarose gel electrophoresis; type: protein assay; summary of the method: as §2

| Structure (SMILES) | Activity (DU-145 [1]) | Activity (DU-145 [2]) | Activity (Calf thymus DNA [4]) | Activity (Calf thymus DNA [5]) | Activity (Calf thymus DNA [6]) | Activity (Calf thymus DNA [7]) | Activity (Calf thymus DNA [8]) | IC50 (A549) [nM] | IC50 (MCF7) [nM] | IC50 (DU-145 [9]) [nM] | IC50 (HeLa) [nM] | Activity (DU-145 [10]) [%] | Activity (DU-145 [11]) [%] | Activity (DU-145 [12]) [%] | Activity (DU-145 [13]) [%] | Activity (DU-145 [14]) [%] | Activity (DU-145 [15]) [%] | Activity (DU-145 [16]) [%] | Activity (DU-145 [17]) [%] | Activity (DU-145 [18]) [%] | also measured |
| --- | --- | --- | --- | --- | --- | --- | --- | --- | --- | --- | --- | --- | --- | --- | --- | --- | --- | --- | --- | --- | --- |
| CSC(=S)NCc1cc2c([nH]c3ccccc32)c(-c2ccc(F)cc2)n1 | Active | Active | Active | Active | Active | Active | Active | 4360 | 2450 | 1340 | 3460 | 7.34 | 15.61 | 84.83 | 75.52 | 3.36 | 3.34 | 1.98 | 2.33 | 0.14 | inhibition [3]: Active; Activity (DU-145 [19]): 0.96%; Activity (DU-145 [20]): 4.17%; Activity (DU-145 [21]): 14.68%; viability at 0.5 µM (DU-145 [22]): 94.6%; viability at 1 µM (DU-145 [23]): 80%; Activity (DU-145 [24]): 1.07%; Activity (DU-145 [25]): 4.4% |
| CSC(=S)NCc1cc2c3ccccc3n(C)c2c(-c2ccc(C(F)(F)F)cc2)n1 | Active | Active | Active | Active | Active | Active | Active | 3540 | 1090 | 790 | 1470 | 10.12 | 18.6 | 78.9 | 70.81 | 5.18 | 5.31 | 3.73 | 5.36 | 0.93 | Activity [26]: Active; Activity (DU-145 [19]): 1.65%; Activity (DU-145 [20]): 13.7%; Activity (DU-145 [21]): 21.19%; viability at 0.5 µM (DU-145 [22]): 81.5%; viability at 1 µM (DU-145 [23]): 75%; Activity (DU-145 [24]): 3.82%; Activity (DU-145 [25]): 2.18% |
